From ChEMBL document CHEMBL1130334, “Effect of plasma protein binding on in vivo activity and brain penetration of glycine/NMDA receptor antagonists” (J Med Chem, 1997) come the findings set out here.

The term ED50 denotes the dose that gives a 50% effect, or the effect in half of the subjects. In general, logP refers to the decadic logarithm of the partition coefficient of the neutral form, usually between octanol and water. High values mean a more lipophilic compound, low ones a more hydrophilic compound. By IC50 is commonly meant the concentration at which inhibition is half-maximal. Higher therefore signals weaker potency.

In series [1] the test system is Mus musculus. In words: Anticonvulsant activity measured by its ability to protect against audiogenic seizure in DBA/2 mice when dosed intraperitoneally 30 min prior to seizure induction. Conditions: ip. Format: functional. A digest of the protocol:
(§1)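 DBA/2 mice, compound dosed intraperitoneally 30 min before induction of audiogenic seizures. Reported as ED50 (mg/kg and μmol/kg) or as number protected/number tested at a single dose. For some compounds the test was run 10 min after dosing.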

Series [2] has as its target Albumin (Homo sapiens, UniProt P02768). In words: Human serum albumin index was measured by retention time on an HPLC column containing human albumin. A digest of the protocol: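 HPLC on a column containing human serum albumin. Retention volume of each compound is divided by that of a reference standard and normalized so the standard equals 100.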
Series [3] is described as follows: Partition coefficient (logP). The note with it: octanol/water. The class given is physicochemical. The method, boiled down:
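Octanol/pH 7.4 buffer partition; values were either measured or calculated from tables of π values.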

For series [4], the target named is Glutamate NMDA receptor (Rattus norvegicus) (UniProt P35439+Q00959+Q00960+Q00961+Q62645+Q8VHN2+Q9R1M7). Kind of series: Protein binding index(PBI) reflects the relative displacement of [3H]glycine from rat cortical membranes in the presence and absence of 0.2% human serum albumin. The class given is cell membranes. Conditions: Membrane. The method, boiled down:
(§2)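 [³H]glycine displacement from rat cortical membranes, with and without 0.2% (w/v) human serum albumin. Separation by centrifugation. Index = IC50 with albumin / IC50 without albumin.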
Background: Loss of bound radioactivity is the signal in a displacement assay; it reports binding, not function.

Series [5] concerns the target Glutamate NMDA receptor. In words: Affinity for the glycine binding site on rat N-methyl-D-aspartate glutamate receptor 1, determined by displacement of the glycine site antagonist [3H]L-689,560 from rat cortical membranes. The class given is cell membranes, Membrane.
Series [6] in a line: Protein binding index(PBI) is the ratio of binding affinities for the displacement of [3H]-glycine from rat cortical membranes in the presence and absence of 0.2% human serum albumin. Format: functional, cell membranes. The note with it: Membrane. A digest of the protocol: as §2
The species entered for series [7] is Rattus norvegicus. In words: Clearance into cortex from rat plasma or PBS. The class given is ADME, organism-based. The note with it: in vivo. The method, boiled down: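 Rat in situ brain perfusion (Takasato method, Gratton modifications). Compound is dissolved in phosphate-buffered saline and perfused 10 s, or dissolved in rat plasma and perfused 60 s. Drug in cortex is measured and clearance from the perfusate into cortex is calculated (mL s⁻¹ g⁻¹ × 10⁴). Mean with SEM, n = 4.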

Series [8] has as its system Mus musculus. In words: Ability of intravenously administered compound to prevent seizures, induced by NMDLA (500 mg/kg sc) in mice. Format: functional. A digest of the protocol:
(§3)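 Swiss Webster mice; seizures induced by N-methyl-D,L-aspartate 500 mg/kg sc. Test compound given iv 15 min before NMDLA. Where warfarin is used, it is given iv 15 min before the test compound.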

For series [9], the system named is Mus musculus. Kind of series: Ability of intravenously administered compound to prevent seizures, induced by NMDLA (500 mg/kg sc) in mice, in the presence of 60 mg/kg of warfarin. Format: functional. Conditions: route intravenous. A digest of the protocol: as §3
Series [10] has as its system Mus musculus. Kind of series: Ability of intravenously administered compound to prevent seizures, induced by NMDLA (500 mg/kg sc) in mice, in the presence of 100 mg/kg of warfarin. Format: functional. The note with it: route intravenous. A digest of the protocol: as §3
A short description of series [11]: protein binding index(PBI) is the ratio of binding affinities for the displacement of [3H]- glycine from rat cortical membranes in the presence and absence of 0.2% human serum albumin. The note with it: Membrane. Format: cell membranes. A digest of the protocol:
as §2

For series [12], the system named is Mus musculus. Kind of series: Anti convulsant activity of compound was measured by its ability to protect against audiogenic seizure in DBA/2 mice when dosed intraperitoneally 30 min prior to seizure induction. The class given is functional. Conditions: ip. A digest of the protocol: as §1

Sequence of Albumin (P02768 whole entry): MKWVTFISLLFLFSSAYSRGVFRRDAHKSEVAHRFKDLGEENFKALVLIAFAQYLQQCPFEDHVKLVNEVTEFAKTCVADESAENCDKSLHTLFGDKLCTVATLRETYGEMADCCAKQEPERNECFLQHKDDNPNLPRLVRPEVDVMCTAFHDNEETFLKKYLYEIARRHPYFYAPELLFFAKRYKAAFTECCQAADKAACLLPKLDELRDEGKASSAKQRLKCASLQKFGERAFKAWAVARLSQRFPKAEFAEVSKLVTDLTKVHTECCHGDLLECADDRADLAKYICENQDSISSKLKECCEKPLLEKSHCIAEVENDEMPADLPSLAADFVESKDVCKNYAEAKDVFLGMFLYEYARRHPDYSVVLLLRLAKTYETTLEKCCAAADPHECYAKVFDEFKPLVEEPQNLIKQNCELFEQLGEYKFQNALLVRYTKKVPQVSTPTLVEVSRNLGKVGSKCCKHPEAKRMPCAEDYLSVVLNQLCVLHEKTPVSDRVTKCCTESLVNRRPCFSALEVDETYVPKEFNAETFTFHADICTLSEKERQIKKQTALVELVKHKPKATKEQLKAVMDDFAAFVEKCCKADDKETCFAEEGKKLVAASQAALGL

Turning to `O=C1Nc2cc(Cl)ccc2CC1[N+](=O)[O-]` (stereo not drawn), the 50% effect level in [1] (ED50) was put at a dose of 13.5 mg/kg. Moreover, in [2], the HSAI was found to be 7. This compound also gave a logP in series [3] of 0.62.

Compound `Oc1nc2cc(Cl)ccc2c(O)c1-c1ccc(Oc2ccccc2)cc1` returned an ED50 in series [1] of 8.3 mg/kg. Besides, in series [2], the HSAI is 159.

As for `Oc1nc2cc(Cl)ccc2c(O)c1-c1cccc(Oc2ccsc2)c1`, it took a dose of 0.75 mg/kg to reach the 50% effect level in [1] (ED50). Also, the PBI in series [4] came to 127.

Compound `CC/C=C1\NC(=O)C(c2cccc(Oc3ccccc3)c2)=C1O` registered an IC50 in series [5] of 684 nM. Moreover, the HSAI in [2] is on record as 42. Besides, the PBI in series [4] was determined as 32.

`O=c1[nH]c2cc(Cl)c(Cl)c([N+](=O)[O-])c2[nH]c1=O` [LICOSTINEL] gave an IC50 in [5] of 2.8 nM. This compound also had an ED50 in series [1] of 3.3 mg/kg. Also, in series [2], the HSAI is 28.

`COc1ccc(Cc2cccc(-c3c(O)c4ccc(Cl)cc4[nH]c3=O)c2)cc1` had an IC50 in series [5] of 4.5 nM. Further, the ED50 in [1] was 0.7 mg/kg. Besides, the HSAI in [2] was determined as 97. Further, the logP in series [3] was 2.81. The compound further gave a PBI in series [4] of 193.

In turn, `C=C(C)COc1cccc(C2=C(O)/C(=C/CC)NC2=O)c1` displayed an HSAI in [2] of 13. Besides, the PBI in series [6] is 12.1.

Compound `COC(=O)c1c(O)c2ccc(Cl)cc2[nH]c1=O` showed an HSAI in series [2] of 3. Moreover, the PBI in series [4] was determined as 5.4. Besides, the Cortex_Clearance in series [7] is 2.8 ml s-1 (10e4*g)-1.

Regarding `O=c1[nH]c2cc(Cl)ccc2c(O)c1-c1cccc(Oc2ccccc2)c1`, the ED50 in [8] was 3.6 mg/kg; in series [1], 0.88 mg/kg; in series [9], 1.9 mg/kg; in series [10], 0.64 mg/kg. This compound returned an HSAI in [2] of 100. In [3], this compound yielded a logP of 2.9. In series [4], the PBI amounted to 94. Further, the Cortex_Clearance in series [7] is reported as 0 ml s-1 (10e4*g)-1.

Compound `Oc1ccccc1-c1cc2ccc(Cl)cc2nc1O` registered an HSAI in series [2] of 15. The compound further had a PBI in [4] of 8.2.

For the compound `Oc1nc2cc(Cl)ccc2c(O)c1-c1cccc(Cc2ccccc2)c1`, the ED50 in series [1] is 1.3 mg/kg. Further, the PBI in [4] was 758.

Take `Oc1nc2ccccc2c(O)c1-c1ccccc1`: in [1], it took a dose of 10.9 mg/kg to reach the 50% effect level (ED50). The compound also returned a PBI in series [4] of 3.1.

As for `O=c1[nH]c2cc(Cl)ccc2c(O)c1-c1ccccc1`, in series [11], the PBI was determined as 37. For the same compound, the 50% effective dose (ED50) in series [12] stood at 4.5 mg/kg. Besides, the HSAI in series [2] is reported as 10. Besides, the logP in series [3] turned out to be 1.6.

With `Oc1nc2cc(Cl)ccc2c2oc3ccccc3c12`, the HSAI in series [2] stood at 70. Further, the logP in series [3] was 4.34. This compound also returned a PBI in series [4] of 28.5.

Compound `Oc1nc2cc(Cl)ccc2c(O)c1-c1cccc(Cc2ccc(CCN3CCOCC3)cc2)c1` came in with an IC50 in series [5] of 9 nM. Further, the HSAI in [2] worked out at 49. In series [3], this compound displayed a logP of 3.01.

For `COCOc1ccc(Cc2cccc(-c3c(O)c4ccc(Cl)cc4[nH]c3=O)c2)cc1`, in series [5], the IC50 was found to be 2.2 nM. Further, it took a dose of 0.5 mg/kg to reach the 50% effect level in [12] (ED50). In [2], this compound gave an HSAI of 78. Besides, the logP in [3] came to 3.34.

For `Cc1ccc(-c2c(O)c3ccc(Cl)cc3[nH]c2=O)o1`, the IC50 in [5] stood at 481 nM. The compound also gave an HSAI in series [2] of 8. Further, in series [7], the Cortex_Clearance is recorded as 4.4 ml s-1 (10e4*g)-1.

In turn, `O=C(/C=C/c1c(C(=O)O)[nH]c2cc(Cl)cc(Cl)c12)Nc1ccccc1` returned an IC50 in [5] of 1 nM. Moreover, the HSAI in series [2] came to 197. The same compound returned a log partition coefficient (logP) in series [3] of 2.24.

For `Nc1c(-c2ccccc2)c(O)nc2cc(Cl)ccc12`, the PBI in [4] turned out to be 3.7.

The compound `NCc1ccc(CC(=O)N[C@H]2C[C@H](C(=O)O)Nc3cc(Cl)cc(Cl)c32)cc1` came in with an IC50 in series [5] of 38.5 nM. In [1], this compound gave an ED50 of 30 mg/kg. Moreover, in series [2], the HSAI came to 2. For the same compound, the PBI in series [4] worked out at 1.1.

In turn, `O=C(O)c1cc(O)c2c(Cl)cc(Cl)cc2n1` had an HSAI in series [2] of 5. In addition, in series [3], the logP was -0.44. For the same compound, the PBI in series [4] is 26.5.

In the case of `N[C@H](Cc1cc(I)c(OCCc2ccc(O)cc2)c(I)c1)C(=O)O`, the IC50 in series [5] is 426 nM. In addition, in [2], the HSAI worked out at 16. The compound also came in with a logP in series [3] of 2. For the same compound, the PBI in series [4] is 41.

For the compound `COc1ccc(CCOc2c(I)cc(C[C@@H](N)C(=O)O)cc2I)cc1`, in series [5], the IC50 was 545 nM. Also, the HSAI in [2] was 32. The same compound showed a logP in series [3] of 2.65. The compound further came in with a PBI in [4] of 11.7.
